Reference: ChEMBL document CHEMBL1671639, “Sitamaquine sensitivity in Leishmania species is not mediated by drug accumulation in acidocalcisomes” (Antimicrob Agents Chemother, 2008)

Columns and labels:
Leishmania sp. = test: Antiparasitic activity against promastigotes of Leishmania sp. after 3 days by Alamar blue assay; assay type: functional, organism-based; conditions: 72 h
How it was run: (§1)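 Promastigotes grown at 28°C in RPMI 1640-modified medium with 20% heat-inactivated FBS and harvested after 48 h of growth. Exposed to increasing sitamaquine concentrations for 72 h at 28°C. Growth read by Alamar Blue fluorescence (excitation 530 nm, emission 585 nm). EC50 taken as the concentration giving 50% growth inhibition. Run three times in duplicate.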

Leishmania donovani [1] = test: Drug uptake in Leishmania donovani at 5 uM after 15 mins at 4 degC by liquid scintillation counting; assay type: ADME, organism-based; conditions: in vivo, 0.25 h
How it was run: (§2)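 PBS-washed parasites at 2 × 10^7/ml in HBS (pH 7) were incubated with 5 μM [14C]sitamaquine for 15 min at 28°C or 4°C. Washing was 10 min on ice in PBS or PBS with 100 μM unlabeled sitamaquine, then twice in PBS. Cell-associated radioactivity in 1% Triton X-100 lysates was counted by liquid scintillation and related to Bradford protein.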

Leishmania donovani [2] = test: Drug uptake in Leishmania donovani at 5 uM after 15 mins at 28 degC by liquid scintillation counting; assay type: ADME, organism-based; conditions: in vivo, 0.25 h; how it was run: as §2
Leishmania donovani [3] = test: Drug uptake in Leishmania donovani at 5 uM after 15 mins at pH 8 by liquid scintillation counting; assay type: ADME, organism-based; conditions: in vivo, pH 8, 0.25 h
How it was run: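 Parasites were incubated at 28°C with [14C]sitamaquine in HBS adjusted to various pHs, up to pH 8. Cells were chilled, then washed 10 min on ice in PBS with 100 μM sitamaquine and twice in PBS. Uptake was quantified by liquid scintillation counting of Triton X-100 lysates, with Bradford protein. Means of three independent experiments.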

Leishmania donovani [4] = test: Drug uptake in Leishmania donovani at 10 uM for 10 mins by flow cytometry in presence of 20 mM NH4Cl acidic organelles alkalinization inducer; assay type: ADME, organism-based; conditions: in vivo
Leishmania donovani [5] = test: Drug uptake in Leishmania donovani at 10 uM for 10 mins by flow cytometry in presence of ionophores monensin; assay type: ADME, organism-based; conditions: in vivo
Leishmania donovani [6] = test: Drug uptake in Leishmania donovani at 10 uM for 10 mins by flow cytometry in presence of nigericin; assay type: ADME, organism-based; conditions: in vivo
Leishmania donovani [7] = test: Drug uptake in Leishmania donovani MHOM/ET/67/L82 assessed as reduction in fluorescence of LysoTracker Green by Flow cytometry analysis; assay type: ADME, organism-based; conditions: in vivo
How it was run: (§3)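 Promastigotes at 4 × 10^6 cells/ml were loaded with 100 nM LysoTracker Green DND-26 in HBS for 10 min at 28°C. They were then exposed to 1, 10 or 30 μM sitamaquine for 15 min at 28°C, washed and resuspended in PBS. Flow cytometry used 488 nm excitation and 515–545 nm emission after gating out dead cells and debris. Signal expressed as % of untreated.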

Leishmania donovani [8] = test: Drug uptake in Leishmania donovani MHOM/IN/80/DD8 assessed as reduction in fluorescence of LysoTracker Green by Flow cytometry analysis; assay type: ADME, organism-based; conditions: in vivo; how it was run: as §3
Leishmania tropica [9] = test: Drug uptake in Leishmania tropica MHOM/SU/60/LCR-L39 assessed as reduction in fluorescence of LysoTracker Green by Flow cytometry analysis; assay type: ADME, organism-based; conditions: in vivo; how it was run: as §3
Leishmania tropica [10] = test: Drug uptake in Leishmania tropica MHOM/SU/74/SAF-K27 assessed as reduction in fluorescence of LysoTracker Green by Flow cytometry analysis; assay type: ADME, organism-based; conditions: in vivo; how it was run: as §3
Leishmania donovani [11] = test: Antiparasitic activity against Leishmania donovani MHOM/ET/67/L82 after 3 days by Alamar blue assay; assay type: functional, organism-based; conditions: MHOM/ET/67/L82, 72 h; how it was run: as §1
Leishmania infantum = test: Antiparasitic activity against Leishmania infantum MHOM/ES/1993/BCN-99 after 3 days by Alamar blue assay; assay type: functional, organism-based; conditions: MHOM/ES/1993/BCN-99, 72 h; how it was run: as §1
Leishmania mexicana = test: Antiparasitic activity against Leishmania mexicana M9012 after 3 days by Alamar blue assay; assay type: functional, organism-based; conditions: M9012, 72 h; how it was run: as §1
Leishmania braziliensis = test: Antiparasitic activity against Leishmania braziliensis MHOM/PE/03/LH2419 after 3 days by Alamar blue assay; assay type: functional, organism-based; conditions: MHOM/PE/03/LH2419, 72 h; how it was run: as §1
Leishmania tropica [12] = test: Antiparasitic activity against Leishmania tropica MHOM/SU/60/LCR-L39 after 3 days by Alamar blue assay; assay type: functional, organism-based; conditions: MHOM/SU/60/LCR-L39, 72 h; how it was run: as §1
Leishmania major [13] = test: Antiparasitic activity against wild type amastigotes of Leishmania major AP3-complemented after 3 days by Alamar blue assay; assay type: functional, organism-based; conditions: 72 h
Leishmania major [14] = test: Antiparasitic activity against amastigotes of delta-null mutant Leishmania major AP3 after 3 days by Alamar blue assay; assay type: functional, organism-based; conditions: AP3, 72 h
Leishmania donovani [15] = test: Drug uptake in 1 mM N-ethylmaleimde pretreated Leishmania donovani at 5 uM after 15 mins by liquid scintillation counting; assay type: ADME, organism-based; conditions: in vivo, 0.25 h
How it was run: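 Parasites were treated with 1 mM NEM for 15 min on ice, then resuspended in fresh HBS. Cells at 2 × 10^7/ml were given 5 μM [14C]sitamaquine for 15 min at 28°C. Washing was 10 min on ice in PBS with 100 μM sitamaquine, then twice in PBS. Lysates in 1% Triton X-100 were read by scintillation counting, with Bradford protein.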

Leishmania major [16] = test: Drug uptake in Leishmania major MHOM/JL/80/Friedlin AP3delta-null mutant at 5 uM for 15 mins by liquid scintillation counting; assay type: ADME, organism-based; conditions: in vivo, 0.25 h
How it was run: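 Promastigotes from 48-h cultures were washed in PBS and resuspended at 2 × 10^7/ml in HEPES-buffered saline, pH 7. They were exposed to 5 μM [14C]sitamaquine for 15 min, chilled on ice, then washed 10 min on ice in PBS with 100 μM unlabelled sitamaquine and twice more in PBS. Pellets were lysed in 1% Triton X-100. Scintillation counts were normalised to Bradford protein.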

Leishmania major [17] = test: Drug uptake in AP3-complemented Leishmania major MHOM/JL/80/Friedlin at 5 uM for 15 mins by liquid scintillation counting; assay type: ADME, organism-based; conditions: in vivo, 0.25 h; how it was run: as §2

SMILES: CCN(CC)CCCCCCNc1cc(OC)cc2c(C)ccnc12.Cl.Cl
- EC50 (Leishmania sp.): 5.7 µM
- Drug uptake (Leishmania donovani [1]): Active
- Drug uptake (Leishmania donovani [2]): Active
- Drug uptake (Leishmania donovani [3]): Active
- Drug uptake (Leishmania donovani [4]): Not Active
- Drug uptake (Leishmania donovani [5]): Not Active
- Drug uptake (Leishmania donovani [6]): Not Active
- Drug uptake (Leishmania donovani [7]): Active
- Drug uptake (Leishmania donovani [8]): Active
- Drug uptake (Leishmania tropica [9]): Active
- Drug uptake (Leishmania tropica [10]): Active
- EC50 (Leishmania donovani [11]): 9.5 µM
- EC50 (Leishmania infantum): 9.5 µM
- EC50 (Leishmania mexicana): 9.5 µM
- EC50 (Leishmania braziliensis): 9.5 µM
- EC50 (Leishmania tropica [12]): 9.5 µM

SMILES: CCN(CC)CCCCCCNc1cc(O[14CH3])cc2c(C)ccnc12.Cl.Cl
- EC50 (Leishmania major [13]): 4.3 µM
- EC50 (Leishmania major [14]): 3.9 µM
- Drug uptake (Leishmania donovani [15]): Active
- Drug uptake (Leishmania major [16]): Not Active
- Drug uptake (Leishmania major [17]): Active
